How the values were obtained:
Carbonic anhydrase 9 = Carbonic anhydrase 9 (Homo sapiens, UniProt Q16790); assay: Inhibition of carbonic anhydrase 9 (unknown origin) preincubated for 15 mins by stopped flow CO2 hydration assay
Carbonic anhydrase 12 = Carbonic anhydrase 12 (Homo sapiens, UniProt O43570)
HT-29 [1] = assay: Cytotoxicity against human HT-29 cells assessed as cell viability at 100 uM after 48 hrs under normoxic conditions by MTT assay (reference value: 100%); assay type: functional
Outline: (§1)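 Cells cultured in high-glucose DMEM with 20% FBS at 37 °C and 5% CO2, seeded at 1x10^4/well, then dosed 24 h later (0–200 μM) for 48 h. Hypoxia: 1% O2, 5% CO2, balance N2 in a hypoxic workstation; normoxia: 20% O2 in air, 5% CO2. MTT (1 mg/ml) for 30 min at 37 °C, formazan dissolved in DMSO, A550. Untreated control set to 100%; quadruplicates, ≥3 cell batches, mean ± S.E.M.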

HT-29 [2] = assay: Cytotoxicity against human HT-29 cells assessed as cell viability at 30 uM after 48 hrs under hypoxic conditions by MTT assay (reference value: 100%); assay type: functional; outline: as §1
HT-29 [3] = assay: Cytotoxicity against human HT-29 cells assessed as cell viability at 100 uM after 48 hrs under hypoxic conditions by MTT assay (reference value: 100%); assay type: functional; outline: as §1
HT-29 [4] = assay: Cytotoxicity against human HT-29 cells assessed as cell viability at 200 uM after 48 hrs under hypoxic conditions by MTT assay (reference value: 100%); assay type: functional; outline: as §1
HT-29 [5] = assay: Cytotoxicity against human HT-29 cells assessed as cell viability at 30 uM after 48 hrs under normoxic conditions by MTT assay (reference value: 100%); assay type: functional; outline: as §1
HT-29 [6] = assay: Cytotoxicity against human HT-29 cells assessed as cell viability at 200 uM after 48 hrs under normoxic conditions by MTT assay (reference value: 100%); assay type: functional; outline: as §1

Carbonic anhydrase 12, sequence (O43570 whole entry): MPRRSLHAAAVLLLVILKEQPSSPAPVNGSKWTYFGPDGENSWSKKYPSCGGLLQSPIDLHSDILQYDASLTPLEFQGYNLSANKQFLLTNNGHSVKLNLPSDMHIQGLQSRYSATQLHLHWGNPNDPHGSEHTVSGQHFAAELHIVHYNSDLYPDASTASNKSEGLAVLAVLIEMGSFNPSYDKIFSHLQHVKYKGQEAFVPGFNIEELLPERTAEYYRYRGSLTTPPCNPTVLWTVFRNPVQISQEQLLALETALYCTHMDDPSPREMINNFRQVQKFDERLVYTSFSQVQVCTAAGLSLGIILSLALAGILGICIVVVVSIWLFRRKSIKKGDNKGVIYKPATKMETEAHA

| Compound | Ki (Carbonic anhydrase 9) [nM] | Ki (Carbonic anhydrase 12) [nM] | also measured |
| --- | --- | --- | --- |
| Cc1cc(NC(=O)Nc2cc(S(N)(=O)=O)cc([N+](=O)[O-])c2O)ccc1F | 370 | 880 |  |
| Cc1cc(C)cc(NC(=O)Nc2cc(S(N)(=O)=O)cc([N+](=O)[O-])c2O)c1 | 530 | 620 |  |
| COc1cccc(NC(=O)Nc2cc(S(N)(=O)=O)cc([N+](=O)[O-])c2O)c1 | 460 | 530 |  |
| CC(=O)Nc1nnc(S(N)(=O)=O)s1 [ACETAZOLAMIDE] |  |  | Activity (HT-29 [1]): 100.7%; Activity (HT-29 [2]): 107.6%; Activity (HT-29 [3]): 101.7%; Activity (HT-29 [4]): 90.9%; Activity (HT-29 [5]): 96.9%; Activity (HT-29 [6]): 96.9% |
| NS(=O)(=O)c1cc(NC(=O)c2ccccc2)c(OC(=O)c2ccccc2)c([N+](=O)[O-])c1 | 130 | 300 |  |
| NS(=O)(=O)c1cc(NC(=O)N[C@@H]2C(O)O[C@@H](CO)[C@H](O)[C@H]2O)c(O)c([N+](=O)[O-])c1 (stereo partly drawn) | 170 | 160 |  |
| NS(=O)(=O)c1ccc(O)c([N+](=O)[O-])c1 | 120 | 160 |  |
